From ChEMBL document CHEMBL2069211, “Busseihydroquinones A-D from the roots of Pentas bussei” (J Nat Prod, 2012)
pIC50: −log10 of the molar value. Calls of active or inactive are those of the source. The calls are words filed in the database; no cut-off is given here.

Assays:
Plasmodium falciparum [1] = assay: Antiplasmodial activity against chloroquine-sensitive Plasmodium falciparum D6 by SYBR green I-based assay; assay type: functional, organism-based
In short: (§1)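 Drug susceptibility is measured with the SYBR Green I-based in vitro malaria assay. Chloroquine and mefloquine run alongside as reference drugs. IC50 is the mean of at least 3 independent experiments.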

Plasmodium falciparum [2] = assay: Antiplasmodial activity against chloroquine-resistant Plasmodium falciparum W2 by SYBR green I-based assay; assay type: functional, organism-based; in short: as §1
[3] = Toxicity against human MCF7 cells incubated for 48 hrs by PrestoBlue cell viability reagent based assay; settings: read-out: LD50
In short: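 MCF-7 cells are grown in DMEM with 10% FBS, 2 mM L-glutamine and penicillin/streptomycin at 37 °C in 5% CO2. They are seeded for exponential growth and preincubated 24 h. Drug or DMSO vehicle (0.1% or 1.0% v/v) is then added for 48 h. PrestoBlue absorbance is read at 570 nm (600 nm reference). Viability is expressed as % of vehicle, six replicates, with repeated independent experiments.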

[4] = Selectivity index, ratio of LD50 for human MCF7 cells to IC50 for chloroquine-sensitive Plasmodium falciparum D6; assay type: toxicity, cell-based; settings: read-out: Selectivity Index
In short: (§2)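 The selectivity index is the MCF-7 LD50 (48 h PrestoBlue assay) divided by the P. falciparum IC50 (SYBR Green I assay) for the same strain.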

[5] = Selectivity index, ratio of LD50 for human MCF7 cells to IC50 for chloroquine-resistant Plasmodium falciparum W2; assay type: toxicity, cell-based; settings: read-out: Selectivity Index; in short: as §2
Escherichia coli = assay: Antimicrobial activity against Escherichia coli at 0.1 mg/disc incubated for 24 to 72 hrs by disc diffusion assay; assay type: functional, organism-based
In short: (§3)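 Paper discs loaded with sample are laid on seeded agar plates, in triplicate under sterile conditions. Incubation is at 37 °C for E. coli, S. aureus and C. albicans, and at 25 °C for A. niger. Streptomycin (bacteria) and nystatin (fungi) serve as standards at 0.1 mg/100 μL. Sample solvents serve as controls.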

Staphylococcus aureus = assay: Antimicrobial activity against Staphylococcus aureus at 0.1 mg/disc incubated for 24 to 72 hrs by disc diffusion assay; assay type: functional, organism-based; in short: as §3
Candida albicans = assay: Antimicrobial activity against Candida albicans at 0.1 mg/disc incubated for 24 to 72 hrs by disc diffusion assay; assay type: functional, organism-based; in short: as §3
Aspergillus niger = assay: Antimicrobial activity against Aspergillus niger at 0.1 mg/disc incubated for 24 to 72 hrs by disc diffusion assay; assay type: functional, organism-based; in short: as §3

| SMILES | pIC50 (Plasmodium falciparum [1]) | pIC50 (Plasmodium falciparum [2]) | CC50 at 48 h [3] [µM] | selectivity ratio [4] | selectivity ratio [5] | inhibition zone (IZ) (Escherichia coli) | inhibition zone (IZ) (Staphylococcus aureus) | inhibition zone (IZ) (Candida albicans) | inhibition zone (IZ) (Aspergillus niger) |
| --- | --- | --- | --- | --- | --- | --- | --- | --- | --- |
| COc1cc(C(=O)O)c(O)c2ccc3c(c12)C=CC(C)(CCC=C(C)C)O3 (racemic) [BUSSEIHYDROQUINONE C] | 4.49 | 4.22 | > 272 | > 8.32 | > 4.52 | inactive | inactive | inactive | inactive |
| COc1cc(C(=O)O)c(O)c2ccc3c(c12)C=CC(C)(C)O3 [BUSSEIHYDROQUINONE B] | 4.56 | 3.90 | 374 | 13.4 | 2.96 | inactive | inactive | inactive | inactive |
| COC(=O)c1cc(OC)c2cc(OC)c(OC)c(O)c2c1O [BUSSEIHYDROQUINONE A] | 4.44 | 3.84 | 304 | 8.44 | 2.11 | inactive | inactive | inactive | inactive |
| COC(=O)c1cc(OC)c2cc(O)c3c(c2c1O)C=CC(C)(CCC=C(C)C)O3 (racemic) | 4.51 | 4.07 | 86.4 | 2.83 | 1.02 | inactive | inactive | inactive | inactive |
| OC(c1cc(C(F)(F)F)nc2c(C(F)(F)F)cccc12)C1CCCCN1 (stereo unspecified) [MEFLOQUINE] | 7.54 |  |  |  |  |  |  |  |  |
| COc1cc(C(=O)O)c(O)c2ccc3c(c12)C=C1/C(=C(\C)C=O)CCC1(C)O3 (racemic) [BUSSEIHYDROQUINONE D] | 4.71 | 4.10 | > 262 | > 13.4 | > 3.27 | inactive | inactive | inactive | inactive |
